Measurements published in publication PMC3638295 (International Journal of Medical Sciences, 2013).
No end group written: not given here.

Assays:
[1] = test system: DENV-2; experiment: Plaque formation assay; format: cell-based, DENV-2 (strain New Guinea C); settings: dose-response curve
Procedure, shortened: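 LLC-MK2 monkey kidney cells (passage <50; DMEM + 10% FBS, 37°C, 5% CO2) were seeded at 3×10^5 cells/well and exposed to a mixture of about 200 PFU DENV-2 New Guinea C (grown in C6/36 cells) and peptide. Plaques per well were counted and normalized to untreated controls as percent inhibition. Run in triplicate.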

[2] = test system: LLC-MK2 cells; experiment: Cytotoxicity, MTS cell viability assay; format: cell-based, Rhesus Monkey; settings: 1 to 500 µM peptide, 24, 48 and 72 hours, triplicate

Row | Sequence | maximum inhibition activity against DENV-2 ([1]; at 500 µM, mean ± SD, triplicate) | IC50 ([1]; read-out: IC50 against DENV-2, LLC-MK2 cells) | Toxicity compared to untreated control [2]
1 | AGVKDGKLDF [DET4] | 84.6% ± 5.6 | 35 µM | –
2 | IGVRPGKLDL [DET3] | – | – | highest toxic effect compared to other peptides
